Ba/F3 V617F tox – lowers viability of Ba/F3 cells expressing EpoR and JAK2V617F; inhibition, % at 5.6 µM; actives 1.1% (n = 220,000); ATP luminescence; AID 1446;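 active = inhibition above the campaign mean plus 3 SD over all tested compounds, cut at about 24% in these data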;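 also: cytokine-independent growth of Ba/F3 cells driven by EpoR plus mutant JAK2; 0% = DMSO-treated cells and 100% = JAK inhibitor I control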
IEC-6 cytotox – kills IEC-6 intestinal cells in KLF5 counter-screen; inhibition, % at 5 µM; actives 0.78% (n = 290,000); IEC-6 cytotoxicity, luminescence viability; AID 1825; in the data active = inhibition above about 22%;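 also: 0% = plate median of test compound wells and 100% = cytotoxic reference compound wells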
MT stabilize HCS – stabilizes microtubules in HeLa cells. actives 0.83% (n = 200,000). HeLa tubulin immunostaining HCS, 24 h; share of cells brighter than vehicle mean+2SD. % tubulin-high responders, % at 10 µM;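 active = plate Z-score above 3 for both tubulin-high and condensed-nucleus cell shares, with cell loss under 80%, at 10 µM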;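 also: anti alpha tubulin signal scored within the nucleus-defined area of each cell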
BaF3 parental – counter-screen for JAK2V617F inhibitors: parental Ba/F3 viability inhibitors. AID 1486. CellTiter-Glo ATP luminescence. inhibition, % at 5.6 µM. actives 1.1% (n = 220,000);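 active = inhibition above a per-campaign cutoff, the mean inhibition of all tested compounds plus 3 SD, cut at about 27% in these data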;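 also: 0% = DMSO wells and 100% = JAK Inhibitor I control wells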
APP transl inh – APP translation inhibition; SH-SY5Y APP 5'UTR-luciferase reporter, luminescence; actives 0.82% (n = 190,000); AID 1285; inhibition, % at 2 µM;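 active = inhibition above a set limit, derived from the sample mean plus 3 SD, cut at about 45% in these data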
b-catenin transl – alters nuclear translocation of beta-catenin in HeLa cells; actives 0.3% (n = 190,000); nuclear translocation activity, % at 5 µM; immunofluorescence imaging; AID 1665;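 active = nuclear translocation activity above 50% at 5 µM, with a well cell count of 50 or more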;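 also: per-cell ratio of nuclear to cytoplasmic median beta-catenin stain intensity; plate controls were DMSO negative control for no effect and GSK-3 inhibitor IX positive control for full effect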
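Signal – beta-catenin immunofluorescence imaging with DAPI · Test system – human HeLa cell line · Dosing – 5 µM primary single dose, 0.1% DMSO, 0.02–20 µM confirmation series · Measure – % activation, nuclear-to-cytoplasmic median beta-catenin signal ratio per cell · Incubation – 24 h compound exposure at 37°C, 5% CO2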
Active calls of the source: *; . = not tested or not shown. An excerpt weighted towards active compounds, which were near 2.2% of everything screened.

SMILES	Ba/F3 V617F tox	IEC-6 cytotox	MT stabilize HCS	BaF3 parental	APP transl inh	b-catenin transl
COc1cc(NCCCCCCCN)c2ncccc2c1	50*	11	3	37*	-8	-1
Cc1ccc2c(c1)C(=O)C(=O)N2CCOc1ccccc1	92*	91*	2	87*	79*	0
CC1=NNC(=O)C1CC(=O)N/N=C/C(Br)=C/c1ccccc1 (centres undefined)	-1	3	.	-4	.	2
Cc1noc(C)c1CSc1nc2[nH]ncc2c(=O)n1-c1ccccc1	70*	82*	25*	73*	94*	3
CSc1nc2ccccc2cc1/C=C(\C#N)c1ccccc1	2	10	36*	2	-4	1
CN1CCN(CC(=O)N2c3ccccc3C(C)(c3ccc(Cl)cc3)CC2(C)C)CC1 (centres undefined)	2	0	2	6	3	.
CCC(=NCCc1c(C)[nH]c2ccccc12)C1=C(O)CC(c2ccccc2)CC1=O (centres undefined)	-4	-3	15*	4	29	80*
CC(=O)n1c(Cl)c(NC(=O)CCl)c2ccccc21	3	0	6	4	75*	2
CCN(CC)S(=O)(=O)c1ccc(Cl)c(NC(=O)COC(=O)c2cccn2C)c1	5	5	18*	7	15	-1
COC(=O)/C(=C(O)\C=C\c1ccccc1[N+](=O)[O-])c1nc2ccccc2[nH]1	.	8	.	.	.	.
O=C1/C(=C/c2ccccc2)NC(=S)N1C(c1ccccc1)c1ccccc1	-3	2	36*	1	-13	61*
S=C(NCc1ccco1)Nc1ccc(Cl)cn1	.	11	.	.	.	.
Cc1ccc2nc(C3CCCN(C(=S)Nc4cccc(C)c4C)C3)[nH]c2c1 (centres undefined)	-1	-3	29*	7	-5	0
CCN(CC)CCOc1ccc(Br)cc1	0	2	4	2	1	-2
O=C(NCc1cccnc1)/C(=C\c1ccc(-c2ccc(Br)cc2)o1)S(=O)(=O)c1ccccc1	7	3	47*	2	-11	3
O=C1NC(=S)N(c2cccc(Cl)c2)C12CCCCC2	5	7	3	5	6	-1
COc1ccc(CCNC(=S)N2CCC(C(=O)c3ccc(F)cc3)CC2)cc1OC	-3	5	4	-2	48*	2
O=C(Nc1ccc(Cl)c(Cl)c1)Nc1nccs1	73*	78*	.	71*	.	12
Cc1ccc(NC(=S)/N=C(\N)Nc2nc(C)c3cc(C)c(C)cc3n2)cc1C	15	-1	2	38*	8	0
Cc1ccc(N=C2NC(=O)/C(=C/c3cccn3C)S2)cc1	9	14	.	1	.	65*
CN(C)c1ccc2nc3ccc(=[N+](C)C)cc-3sc2c1	97*	6	4	101*	62*	0
CCCCCOc1ccc(CN2CCOCC2)cc1Cl	1	-2	2	6	-144	0
COc1cccc(C(=O)/C=C/c2ccc(OCC#N)c(OC)c2)c1	-3	-3	3	1	14	1
COc1ccc(CCNC(=O)CC(c2ccccc2)c2cccc(C)c2O)cc1OC (centres undefined)	-2	-2	3	6	2	0
COC(=O)c1cc(Br)ccc1NC(=O)Nc1ccc(C)cc1	4	1	2	34*	9	.
SMILES	Ba/F3 V617F tox	IEC-6 cytotox	MT stabilize HCS	BaF3 parental	APP transl inh	b-catenin transl
c1csc(CNc2ncnc3sccc23)c1	34*	8	3	36*	3	.
CCOC(=O)c1ccc(-c2cc(C)no2)[nH]1	0	8	4	0	-10	2
CC#CC[N+](C)(C)CCCCCCCC	66*	8	.	63*	.	3
O=C(NCc1ccccn1)c1ccc(CNS(=O)(=O)c2ccc(F)cc2)cc1	-6	0	2	0	-18	-3
COc1ccc(C(=O)c2oc3ccccc3c2NC(C)=O)cc1	0	3	2	0	2	2
O=C(Nc1ccc(F)cc1)c1nn(-c2ccccc2)c(=O)cc1Cl	-3	15	5	-4	-6	0
O=C(Nc1ccc(S(=O)(=O)Nc2ncccn2)cc1)c1ccccc1NS(=O)(=O)c1ccc(Cl)cc1	1	-1	.	-3	.	-1
CCCC(NCC(O)COc1ccc(-c2ccccc2)cc1)c1ccccc1 (centres undefined)	-1	14	22*	-3	14	-1
CCOC(=O)c1c(C)c(C(=O)Nc2cc(F)ccc2F)c(C)n1C	0	0	13*	1	-5	38
O=C(Nc1ccc([N+](=O)[O-])cc1)c1ccc(S(=O)(=O)N2CCCC2)cc1	.	-4	.	.	.	.
Fc1cccc(NCCc2c[nH]c3ccccc23)n1	.	-2	.	.	.	.
CCNC(=O)C1CCCN1S(=O)(=O)c1ccc2ccccc2c1 (centres undefined)	.	-5	.	.	.	.
CSc1ccc(CN2CCC(Oc3ccc(C(=O)N4CCCC4)cc3)CC2)cc1	.	0	.	.	.	.
Cc1ccc(Oc2c(CO)c(-c3ccccc3)nn2C)cc1	1	6	18*	7	10	1
Cc1cc(C)c(C)c(S(=O)(=O)NCc2cccnc2)c1C	4	0	3	6	4	0
CCN1C(=O)CC(NCc2ccc(S(N)(=O)=O)cc2)C1=O (centres undefined)	-2	-1	.	2	.	2
Cc1nn(-c2ccccc2)c(Cl)c1/C=C1/C(=N)N2N=C(C(C)C)SC2=NC1=O	-2	5	9.9*	2	-15	-3
CC(C)(C)C(=O)Nc1ccc(C(=O)NCc2cccnc2)cc1	5	1	2	6	5	-6
Cc1ccc(NC2=C/C(=N/S(=O)(=O)c3cccs3)c3ccccc3C2=O)cc1C	3	-3	3	3	-40	0
COc1ccc(/C=C2\CCC(C3CCCC3)C2=O)cc1 (centres undefined)	.	-1	.	.	.	.
Cc1csc2ncc(C(=O)N3c4ccccc4CC3C)c(=O)n12 (centres undefined)	-2	4	7	39*	-2	-1
COc1ccc2c(c1)[nH]c1c(N3CCN(Cc4ccc5c(c4)OCO5)CC3)ncnc12	40*	14	4	37*	3	1
O=C1C=CC(=O)C(C2=C3C(=O)N(CCc4ccccc4)CC(=O)N3CCC2)=C1	-5	-1	3	-1	65*	.
CCOC(=O)N1CCc2c(sc3c2C(=O)NC(c2ccccc2)N3)C1 (centres undefined)	-2	2	22*	2	6	134*
CC(C)Oc1ccc(CCN=C(N)N=C(N)N)cc1Cl	6	1	5	36*	-12	4
O=S(=O)(c1ccc(Cl)cc1)N1CCCc2ccccc21	.	2	.	.	.	.
